Measured values reported in PMC7583042 (Free radical biology & medicine, 2019).
“And” between values parts separate entries of the source, which are not always exact repeats. Identical values can stand only once. “Also recorded” adds a separate entry of the source. Like-named read-outs stand apart in the source and are kept apart here.

How the values were obtained:
SmTGR-E330A/D334A [1] = molecular target: T1, SmTGR-E330A/D334A (Schistosoma mansoni, UniProt Q962Y6, D334A/E330A); assay: Time dependent inactivation of SmTGR-E330A/D334A; assay type: biochemical; details: global fitting of time dependent inactivation
[2] = molecular target: human glutathione S-transferase Ω−1 (GSTO1); details: ref bioassay AID 66188991; cited from earlier work
SmTGR-U597C [3] = molecular target: SmTGR-U597C (Schistosoma mansoni, UniProt Q962Y6); assay: biochemical
SmTGR-U597C [4] = assay: biochemical; details: 15 min
human GR = molecular target: T2, human GR (Homo sapiens, UniProt P00390); assay: biochemical; assay type: biochemical; details: for inhibition of Human GR @ 2 mM: 2 mM compound; for Apparent IC50 Human GR: 15 min preincubation with NADPH
T2 sequence (P00390 1-479 isoform P00390-2): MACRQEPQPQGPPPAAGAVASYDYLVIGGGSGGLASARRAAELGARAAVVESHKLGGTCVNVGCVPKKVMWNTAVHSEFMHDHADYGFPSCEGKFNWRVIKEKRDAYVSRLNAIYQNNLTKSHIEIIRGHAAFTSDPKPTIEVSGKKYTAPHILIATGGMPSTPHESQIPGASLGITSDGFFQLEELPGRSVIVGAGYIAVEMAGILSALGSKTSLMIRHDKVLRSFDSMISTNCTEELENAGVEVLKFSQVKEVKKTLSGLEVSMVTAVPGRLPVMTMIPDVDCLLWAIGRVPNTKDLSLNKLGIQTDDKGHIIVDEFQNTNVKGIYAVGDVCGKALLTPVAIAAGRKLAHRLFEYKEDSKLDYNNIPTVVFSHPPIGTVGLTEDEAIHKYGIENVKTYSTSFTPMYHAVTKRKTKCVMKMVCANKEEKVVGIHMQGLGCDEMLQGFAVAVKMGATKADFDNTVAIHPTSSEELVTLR

SmTGR WT [5] = molecular target: T3, SmTGR WT (Schistosoma mansoni, UniProt Q962Y6); assay: biochemical; assay type: biochemical
Rat TrxR = details: ref bioassay AID 588453, cited from earlier work; for IC50: read-out: Apparent IC50 Rat TrxR
[6] = oQM-thiol adduct formation with Cys and GSH followed by RP-HPLC/MS; assay type: physicochemical; details: pH 7.4, ambient temperature
Outline: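 Test compound (1 mM) was incubated alone or with 1 mM Cys and GSH in 5 mM sodium phosphate, pH 7.4 (also pH 8.3), at ambient temperature. Aliquots were injected at time intervals onto C18 RP-HPLC, eluting with a 0–100% acetonitrile gradient in 0.1% formic acid. Peaks were identified by ESI-MS and CID MS/MS (−4.0 kV, m/z 125–2,000, 260 °C capillary).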

SmTGR WT [7] = molecular target: SmTGR WT (Schistosoma mansoni, UniProt Q962Y6, X597U); assay type: biochemical; details: global fitting of time dependent inactivation
Adult S. mansoni = assay: Ex vivo cultured adult worm survival; assay type: cell-based, Schistosoma mansoni; details: ex vivo culture
Outline: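 Adult worms were isolated from infected mice and held 24 h in RPMI with 10% fetal calf serum, 10 mM glutamine and 1× penicillin/streptomycin. Test compound was then added to the medium at 10 or 50 μM. Worms were observed daily and scored dead when no movement was seen after several minutes' observation. Percentage dead is reported at 144 h.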

[8] = pKa of the amine named in the cell; source not stated; cited from earlier work
Larval S. mansoni = assay: Ex vivo cultured larval worm survival; assay type: cell-based, Schistosoma mansoni; details: ex vivo culture
Outline: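 Schistosomula were made by mechanical transformation of cercariae shed from infected Biomphalaria glabrata, then isolated on a Percoll gradient. They were cultured 24 h in M-199 with 10% fetal calf serum before test compound was added at 10 μM. Daily observation scored larvae dead when motionless for several minutes. Percentage dead is reported at 120 h.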

SmTGR WT [9] = molecular target: T3, SmTGR WT; assay: NADPH oxidase activity of inhibited enzyme; assay type: biochemical; details: 50 μM inhibitor, 30 min, pyrogallol red
SmTGR WT [10] = assay type: biochemical, Schistosoma mansoni
SmTGR-E330A/D334A [11] = molecular target: T1, SmTGR-E330A/D334A; assay: SmTGR-E330A/D334A mutant inhibition, DTNB assay; assay type: biochemical
[12] = read-out: Apparent IC50 TGR, 15 min preincubation, NADPH present
[13] = read-out: IC50 (Table 2), SmTGR value repeated in Table 2

Row | SMILES | Apparent IC50 GSTO1 [2] | IC50 (Rat TrxR) | Adult S. mansoni (144 h) 10 μM, worms dead (Adult S. mansoni) | Adult S. mansoni (144 h) 50 μM, worms dead (Adult S. mansoni) | pka of the leaving group upon oQM formation [8] | IC50 (SmTGR WT [5]; [12]) | Apparent IC50 Rat TrxR (Rat TrxR) | Apparent IC50 Human GR (human GR) | also measured
1 | Oc1ccc2ccccc2c1CN1CCOCC1 [Compound 1, 1-(Morpholin-4-ylmethyl)-2-naphthol] | not detected; also recorded: inactive | 10 µM | 8% dead | 13 % dead | 8.3 (morpholine) |  |  |  | second order rate constant for inhibition of SmTGR E330/D334 (SmTGR-E330A/D334A [1]): 1300 M⁻¹ s⁻¹; IC50 (SmTGR-U597C [3]): 100 µM; fold higher apparent IC50 for SmTGR-U597C than for WT (SmTGR-U597C [4]): 200 fold; IC50 (human GR): 71 ± 11.7 µM; IC50 (SmTGR WT [5]): 0.61 ± 0.09 µM; time to generate comparable amounts of oQM-thiol adduct [6]: 1 h; second order rate constant for inhibition of SmTGR WT (SmTGR WT [7]): 1830 M⁻¹ s⁻¹
2 | CCOC(=O)N1CCN(Cc2c(O)ccc3ccccc23)CC1 [Compound 2] | inactive | 12.6 µM |  | 5% dead |  | 0.65 ± 0.12 µM |  |  | inhibition of Human GR @ 2 mM (human GR): 35% inhibition @ 2 mM; IC50 (SmTGR WT [5]; [13]): 0.65 ± 0.12 µM
3 | CN(Cc1ccccc1)Cc1c(O)ccc2ccccc12 [Compound 3] | inactive |  | 0% dead | 24 % dead |  | 0.84 ± 0.03 µM | inactive |  | Larval S. mansoni (120 h) 10 μM, worms dead (Larval S. mansoni): 19% dead; inhibition of Human GR @ 2 mM (human GR): 20% inhibition @ 2 mM; IC50 (SmTGR WT [5]; [13]): 0.84 ± 0.03 µM
4 | CN(C)Cc1c(O)ccc2ccccc12 [Compound 4, 1-[(Dimethylamino)methyl]-2-naphthol] | not detected; also recorded: inactive | 31 µM and 31.6 µM | 0% dead |  | 11 (dimethylamine) |  |  |  | second order rate constant for inhibition of SmTGR E330/D334 (SmTGR-E330A/D334A [1]): 14.7 M⁻¹ s⁻¹; IC50 (SmTGR-U597C [3]): 2000 µM; fold higher apparent IC50 for SmTGR-U597C than for WT (SmTGR-U597C [4]): 200 fold; induction of NADPH oxidase activity in the inhibited WT enzyme (SmTGR WT [9]): able to induce; IC50 (human GR): 1830 µM; IC50 (SmTGR WT [5]): 11.2 ± 1.9 µM; inhibition of SmTGR WT at pH 6.4 (SmTGR WT [5]; pH 6.4, data not shown): low micromolar range; time to generate comparable amounts of oQM-thiol adduct [6]: 24 h; difference in inhibition rate between WT and E330A/D334A (SmTGR WT [10]; compound at 2 μM): about 360 fold; WT inhibited faster than E330A/D334A (SmTGR WT [10]; compound at 20 μM): 3 times; second order rate constant for inhibition of SmTGR WT (SmTGR WT [7]): 45.8 M⁻¹ s⁻¹; IC50 (SmTGR-E330A/D334A [11]): 44 ± 4.9 µM; fold higher inhibitor concentration needed for E330A/D334A than for WT (SmTGR-E330A/D334A [11]; same degree of inhibition): 4 fold
5 | Oc1ccc2ccccc2c1CN1CC=C(c2ccccc2)CC1 [Compound 5] | inactive |  |  |  |  | 11.9 ± 3.57 µM | inactive | inactive | 
6 | Oc1ccc2ccccc2c1CN1CCCC1 [Compound 6] | inactive |  |  | 0% dead | 11.2 (pyrolidine) | 28.8 ± 5.37 µM | inactive | inactive | 
7 | Oc1ccc2ccccc2c1CN1CCCCC1 [Compound 7] |  |  |  |  | 11.2 (piperidine) | 57.6 ± 4.57 µM | inactive | inactive | 
